Test results published in ChEMBL document CHEMBL1932986, “Synthesis and in vitro antimycobacterial activity of compounds derived from (R)- and (S)-2-amino-1-butanol - The crucial role of the configuration” (Eur J Med Chem, 2012).
≈ marks a conversion by molar mass, not a printed value. Calls of active or inactive are those of the source. The rule behind the calls is not given here.

How the values were obtained:
[1] = tested on: Mycobacterium tuberculosis; assay: Ratio of ethambutol dihydrochloride MIC to compound MIC for Mycobacterium tuberculosis H37Rv; assay type: functional
Priestia megaterium = assay: Antibacterial activity against Bacillus megaterium NRRL 1353895 at 50 mg/ml after 24 hrs by agar diffusion test; assay type: functional
Method in brief: (§1)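 Agar diffusion: wells in agar filled with […] DMSO solution of compound at various concentrations; diameter of clear zone around application point measured. Bacteria grown 24 h at 37 °C on nutrient agar. Compounds first screened at 50 mg/ml; those active then tested at lower concentrations. Bracketed value = lowest concentration (mg/ml) giving zone >11 mm, reported only if activity retained at ≤1.25 mg/ml.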

Bacillus subtilis = assay: Antibacterial activity against Bacillus subtilis ATCC 6633 at 50 mg/ml after 24 hrs by agar diffusion test; assay type: functional; method in brief: as §1
Bacillus mycoides = assay: Antibacterial activity against Bacillus mycoides DSMZ 274 at 50 mg/ml after 24 hrs by agar diffusion test; assay type: functional; method in brief: as §1
Micrococcus luteus [2] = assay: Antibacterial activity against Micrococcus luteus ATCC 9631 at 50 mg/ml after 24 hrs by agar diffusion test; assay type: functional; method in brief: as §1
Micrococcus luteus [3] = assay: Antibacterial activity against Sarcina lutea ATCC 9341 at 50 mg/ml after 24 hrs by agar diffusion test; assay type: functional
Method in brief: (§2)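 Agar diffusion: bacteria grown 24 h at 37 °C on nutrient agar. Wells in the agar are filled with […] of compound solution in DMSO at various concentrations. The diameter of the clear zone around the application point is measured. Bracketed values give the lowest concentration (mg/ml) that produces a zone >11 mm. A first screen is run at 50 mg/ml.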

[4] = tested on: Mycobacterium tuberculosis; assay: Antimycobacterial activity against Mycobacterium tuberculosis H37Rv after 45 days; assay type: functional
Method in brief: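 Canetti proportion method. Compound in DMSO is added to Löwenstein–Jensen egg medium before coagulation (30 min, 85 °C), tested at three levels plus a lower one where needed. Tubes are inoculated with H37Rv at 10⁵ cells/ml and incubated 45 days at 37 °C. Colony counts versus drug-free control give percentage inhibition.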

Candida tropicalis = assay: Antifungal activity against Candida tropicalis ATCC 20336 at 50 mg/ml after 72 hrs by agar diffusion test; assay type: functional
Method in brief: (§3)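 Agar diffusion: yeasts grown on yeast peptone dextrose agar and fungi on potato dextrose agar. Wells are filled with […] of compound solution in DMSO at various concentrations, and the clear-zone diameter is measured. Bracketed values give the lowest concentration (mg/ml) that produces a zone >11 mm. A first screen is run at 50 mg/ml.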

Saccharomyces cerevisiae = assay: Antifungal activity against Saccharomyces cerevisiae ATCC 9763 at 50 mg/ml after 72 hrs by agar diffusion test; assay type: functional; method in brief: as §3
Staphylococcus aureus = assay: Antibacterial activity against Staphylococcus aureus NRRL B 313 at 50 mg/ml after 24 hrs by agar diffusion test; assay type: functional; method in brief: as §2
Acinetobacter johnsonii = assay: Antibacterial activity against Acinetobacter johnsonii ATCC 17909 at 50 mg/ml after 24 hrs by agar diffusion test; assay type: functional; method in brief: as §1
Penicillium chrysogenum = assay: Antifungal activity against Penicillium chrysogenum CECT 2802 at 50 mg/ml after 72 hrs by agar diffusion test; assay type: functional; method in brief: as §3
HEK-293T = assay: Cytotoxicity against human HEK293T cells after 72 hrs by MTT assay; assay type: cell-based
Method in brief: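 293T cells in RPMI-1640 with 10% heat-inactivated FCS and 2 mM L-glutamine, 37 °C, 5% CO2. Cells seeded at 3.5 × 10⁵ cells/ml, grown 24 h, then exposed 72 h to DMSO-diluted compounds (final solvent ≤0.5%), ≥8 wells per concentration. MTT added 4 h, formazan dissolved in 5% HCOOH/2-propanol, absorbance read at 580 nm. IC50 obtained by sigmoidal nonlinear regression against untreated control.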

[5] = Selectivity index, ratio of IC50 for human HEK293T cells to MIC for Mycobacterium tuberculosis H37Rv; assay type: functional, HEK-293T
Bacillus = assay: Antibacterial activity against Bacillus idosus B 241 at 50 mg/ml after 24 hrs by agar diffusion test; assay type: functional; method in brief: as §1
[6] = Solubility of the compound in deionized water; assay type: physicochemical
Escherichia coli = assay: Antibacterial activity against Escherichia coli ATCC 8739 at 50 mg/ml after 24 hrs by agar diffusion test; assay type: functional; method in brief: as §1
Bacillus cereus = assay: Antibacterial activity against Bacillus cereus ATCC 11778 at 50 mg/ml after 24 hrs by agar diffusion test; assay type: functional; method in brief: as §1

Row | SMILES | Ratio [1] | diameter of the inhibition zone (DIZ) (Priestia megaterium) | diameter of the inhibition zone (DIZ) (Bacillus subtilis) | diameter of the inhibition zone (DIZ) (Bacillus mycoides) | diameter of the inhibition zone (DIZ) (Micrococcus luteus [2]) | diameter of the inhibition zone (DIZ) (Micrococcus luteus [3]) | MIC [4] [µM] | diameter of the inhibition zone (DIZ) (Candida tropicalis) | diameter of the inhibition zone (DIZ) (Saccharomyces cerevisiae) | diameter of the inhibition zone (DIZ) (Staphylococcus aureus) | diameter of the inhibition zone (DIZ) (Acinetobacter johnsonii) | diameter of the inhibition zone (DIZ) (Penicillium chrysogenum) | IC50 (HEK-293T) [µM] | Selectivity Index [5] | diameter of the inhibition zone (DIZ) (Bacillus) | solubility [6] [mg/mL] | diameter of the inhibition zone (DIZ) (Escherichia coli) | diameter of the inhibition zone (DIZ) (Bacillus cereus) | also measured
1 | CC[C@H](CO)NC(=O)c1ccccc1C(=O)N[C@H](CC)CO | 5 | inactive | inactive | inactive | inactive | inactive | 0.65 (≈ 0.2 µg/mL) | inactive | inactive | inactive | inactive | inactive | 244 | 375.4 | inactive | 46 (≈ 149 mM) | inactive | inactive | 
2 | CCNC(=O)N[C@H](CC)CO | 5 | inactive | inactive | inactive | inactive | inactive | 1.25 (≈ 0.2 µg/mL) | inactive | inactive | inactive | inactive | inactive | 114 | 91.2 | inactive | 215 (≈ 1340 mM) | inactive | inactive | 
3 | CC[C@H](CO)NC(=O)c1ccccc1O | 5 |  | inactive |  |  |  | 0.96 (≈ 0.201 µg/mL) |  |  |  |  | inactive | 257 | 267.7 |  | 2 (≈ 9.56 mM) | inactive |  | zone of inhibition at 50000 µg/mL (Priestia megaterium; NRRL 1353895, 24 h, read-out: DIZ): 13 mm; zone of inhibition at 50000 µg/mL (Bacillus mycoides; DSMZ 274, 24 h, read-out: DIZ): 12 mm; zone of inhibition at 50000 µg/mL (Micrococcus luteus [2]; ATCC 9631, 24 h, read-out: DIZ): 11 mm; zone of inhibition at 50000 µg/mL (Micrococcus luteus [3]; ATCC 9341, 24 h, read-out: DIZ): 13 mm; zone of inhibition at 50000 µg/mL (Candida tropicalis; ATCC 20336, 72 h, read-out: DIZ): 13 mm; zone of inhibition at 50000 µg/mL (Saccharomyces cerevisiae; ATCC 9763, 72 h, read-out: DIZ): 15 mm; zone of inhibition at 50000 µg/mL (Staphylococcus aureus; NRRL B 313, 24 h, read-out: DIZ): 11 mm; zone of inhibition at 50000 µg/mL (Acinetobacter johnsonii; ATCC 17909, 24 h, read-out: DIZ): 13 mm; zone of inhibition at 50000 µg/mL (Bacillus; B 241, 24 h, read-out: DIZ): 11 mm; zone of inhibition at 50000 µg/mL (Bacillus cereus; ATCC 11778, 24 h, read-out: DIZ): 11 mm
